Assay [1] addresses Melanocyte-stimulating hormone receptor (Homo sapiens, UniProt Q01726). In words: Agonist activity at human MC1R expressed in CHO cells after 4 hrs by luciferase reporter gene assay. The method in brief:
(§1)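 CHO-6xCRE-luc+ cells expressing the human receptor, plated at 4000 cells/well in DMEM/F12 with 10% FBS 48 h before assay. Switched to serum-free medium 16 h before compound addition, then incubated 4 h at 37 °C. Luciferase read after 10 min dark adaptation. Activity expressed as % of fold stimulation by 1 × 10^-7 M NDP-aMSH (duplicate control wells).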
For orientation: In a reporter assay the amount or activity of a reporter protein is the signal.

The next assay concerns the target Melanocortin receptor 4 (Homo sapiens, UniProt P32245). Description: Agonist activity at human MC4R expressed in CHO cells after 4 hrs by luciferase reporter gene assay. The method in brief:
as §1

Counter-ions that a name gives are not always drawn.

The EC50 is the midpoint of the concentration-response curve. Read a low EC50 as greater potency.

Chain of Melanocortin receptor 4 (P32245 whole entry): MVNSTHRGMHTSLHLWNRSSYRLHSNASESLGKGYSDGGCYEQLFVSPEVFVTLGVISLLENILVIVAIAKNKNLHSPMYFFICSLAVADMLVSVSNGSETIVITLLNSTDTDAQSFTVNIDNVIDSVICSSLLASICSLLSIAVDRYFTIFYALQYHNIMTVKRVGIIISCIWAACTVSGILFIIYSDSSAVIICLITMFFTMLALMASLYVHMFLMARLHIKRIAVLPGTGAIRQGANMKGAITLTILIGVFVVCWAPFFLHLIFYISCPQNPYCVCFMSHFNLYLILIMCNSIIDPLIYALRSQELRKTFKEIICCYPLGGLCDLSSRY
Chain of Melanocyte-stimulating hormone receptor (Q01726 whole entry): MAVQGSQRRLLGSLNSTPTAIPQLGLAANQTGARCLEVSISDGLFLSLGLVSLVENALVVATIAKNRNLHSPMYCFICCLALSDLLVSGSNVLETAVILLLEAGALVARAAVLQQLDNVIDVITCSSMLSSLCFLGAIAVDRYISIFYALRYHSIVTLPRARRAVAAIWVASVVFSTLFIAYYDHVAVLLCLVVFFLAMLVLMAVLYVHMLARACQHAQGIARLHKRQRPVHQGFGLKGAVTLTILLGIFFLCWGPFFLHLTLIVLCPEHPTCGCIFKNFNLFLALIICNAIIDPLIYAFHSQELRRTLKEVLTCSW

In assay [1], `CC(C)N(C(=O)CN1C=CN(c2ccccc2)C(=O)[C@@H](Cc2n[nH]c3ccccc23)C1=O)c1ccccc1` returned an EC50 of over 31.6 µM.

On Melanocortin receptor 4, `CC(C)N(C(=O)CN1C=CN(c2ccccc2)C(=O)C(Cc2n[nH]c3ccccc23)C1=O)c1ccc(O)cc1` (stereo unspecified) returned an EC50 of over 31.6 µM. As for `COc1ccc(N(C(=O)CN2C=CN(C3CCCCC3)C(=O)C(Cc3ccccc3)C2=O)C(C)C)cc1` (racemic) [(+/-)-2-[4-Cyclohexyl-5,7-dioxo-6-(phenylmethyl)-4,5,6,7-tetrahydro-1H-1,4-diazepin-1-yl]-N-(1-methylethyl)-N-[4-(methyloxy)phenyl]acetamide], the EC50 (on Melanocortin receptor 4; in assay [1]) was over 31.6 µM throughout.

For the molecule `COc1ccc(N(C(=O)CN2C=CN(C3CCCCC3)C(=O)C(Cc3n[nH]c4ccccc34)C2=O)C(C)C)cc1` (racemic) [(+/-)-2-[4-Cyclohexyl-6-(1H-indazol-3-ylmethyl)-5,7-dioxo-4,5,6,7-tetrahydro-1H-1,4-diazepin-1-yl]-N-(1-methylethyl)-N-[4-(methyloxy)phenyl]acetamide trifluoroacetate], the 50% effective concentration (EC50) (at Melanocortin receptor 4; in assay [1]) was over 31.6 µM throughout. In turn, `COc1ccc(N(C(=O)CN2C=CN(Cc3ccccc3)C(=O)C(Cc3n[nH]c4ccccc34)C2=O)C(C)C)cc1` (racemic) [(+/-)-2-[6-(1H-Indazol-3-ylmethyl)-5,7-dioxo-4-(phenylmethyl)-4,5,6,7-tetrahydro-1H-1,4-diazepin-1-yl]-N-(1-methylethyl)-N-[4-(methyloxy)phenyl]acetamide] registered a half-maximal effective concentration (EC50) at Melanocortin receptor 4 of over 31.6 µM.

For `CC(C)N(C(=O)CN1C=CN(c2ccccc2)C(=O)C(Cc2n[nH]c3ccccc23)C1=O)c1ccc(N2CCOCC2)cc1` (racemic) [(+/-)-2-[6-(1H-Indazol-3-ylmethyl)-5,7-dioxo-4-phenyl-4,5,6,7-tetrahydro-1H-1,4-diazepin-1-yl]-N-(1-methylethyl)-N-[4-(4-morpholinyl)phenyl]acetamide], the half-maximal effective concentration (EC50) on Melanocortin receptor 4 was over 31.6 µM. Still for that read-out and setting: for `CC(C)N(C(=O)CN1C=CN(C)C(=O)C(Cc2n[nH]c3cc(F)ccc23)C1=O)c1ccc(F)cc1` (racemic) [(+/-)-2-{6-[(6-Fluoro-1H-indazol-3-yl)methyl]-4-methyl-5,7-dioxo-4,5,6,7-tetrahydro-1H-1,4-diazepin-1-yl}-N-(4-fluorophenyl)-N-(1-methylethyl)acetamide] the value was over 31.6 µM. Turning to `COc1ccc(N(C(=O)CN2C=CN(c3ccccc3)C(=O)C(Cc3nn(C)c4ccccc34)C2=O)C(C)C)cc1` (racemic) [(+/-)-N-(1-methylethyl)-2-{6-[(1-methyl-1H-indazol-3-yl)methyl]-5,7-dioxo-4-phenyl-4,5,6,7-tetrahydro-1H-1,4-diazepin-1-yl}-N-[4-(methyloxy)phenyl]acetamide], the EC50 (on Melanocortin receptor 4; in assay [1]) was over 31.6 µM in each case.

(Values after BindingDB's records for doi:10.1016/j.bmc.2010.01.049 (Glaxosmithkline, 2010).)
